Most compounds without a hit are left out; they make up all but 2.1% or so of the library.
Efflux pump inh – antifungal efflux pump inhibition, Nile Red retention; S. cerevisiae Candida pump triplex; inhibition, % at 10 µM; 0.44% of 330,000 active; AID 485275;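 active means plate passing quality check with inhibition over a set limit, or well fluorescence over plate mean plus 4 SD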;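 further: Nile Red retained in pooled yeast measured as flow cytometry median fluorescence; higher means more Nile Red kept so more efflux inhibition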
UCH37 DUB inh – inhibitors of human deubiquitinating enzyme UCH37 | purified proteasome/UCH37, Ub-AMC cleavage fluorescence | 0.33% of 330,000 active | inhibition, % (test concentration not listed);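 active means mean inhibition over replicate wells above about 20%, limit read from the data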
Target sequence (Q9Y5K5 whole entry, looked up): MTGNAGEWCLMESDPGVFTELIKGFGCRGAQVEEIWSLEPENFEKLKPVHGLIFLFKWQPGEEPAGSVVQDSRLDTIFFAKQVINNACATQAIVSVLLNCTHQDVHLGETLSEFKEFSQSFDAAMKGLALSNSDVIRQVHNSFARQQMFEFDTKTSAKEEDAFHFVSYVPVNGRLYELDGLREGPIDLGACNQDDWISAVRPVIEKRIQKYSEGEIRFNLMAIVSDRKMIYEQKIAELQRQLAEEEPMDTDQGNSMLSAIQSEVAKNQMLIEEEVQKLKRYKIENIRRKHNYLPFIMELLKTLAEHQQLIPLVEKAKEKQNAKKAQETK
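Material: human UCH37 enzyme supplied as purified proteasome complex. Measure: % inhibition of Ub-AMC cleavage fluorescence. Medium: pH 7.4 Tris-HCl (50 mM) with ovalbumin, ATP-MgCl2, DTT. Times: 30 min preincubation with enzyme, 25 min cleavage at room temperature. Detection: AMC fluorescence intensity at 355/460 nm.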
RTF Ca sens inh – cardiac RTF calcium desensitization; P19429+P45379; IANBD-labeled cardiac RTF, Ca2+ fluorescence; inhibition, % at 7.15 µM; 0.12% of 340,000 active; AID 493244;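 active means inhibition above the mean inhibition of all tested compounds plus 3 SD, cut at about 17% in these data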;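 further: assay run at fixed EC70 calcium of 1.6 mM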
ARNT-TACC3 inh – ARNT/TACC3 interaction disruption | 0.66% of 390,000 active | Q9Y6A5 | inhibition, % at 9.99 µM | AID 623870 | AlphaScreen His-ARNT PAS-B/GST-TACC3 binding, luminescence; TACC3 fragment carries E629A point mutation;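 active means mean inhibition of replicates at least 50% and at least half of replicates each reaching 50%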
cardiac RTF act – cardiac RTF calcium sensitization. 0.24% of 340,000 active. IANBD-labeled TnC RTF fluorescence at EC20 calcium; 0% EC20 calcium, 100% full calcium. activation, % at 7.2 µM;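 active means activation above the mean over all tested compounds plus 3 SD, cut at about 30% in these data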;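 further: rise in fluorescence read as greater calcium sensitivity of cardiac thin filaments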
Mot1-301 SUMO – SUMOylation pathway inhibition by Mot1-301 growth rescue; S. cerevisiae Mot1-301 growth rescue, ATP luminescence, 38.5C; percent above DMSO median, 100 means doubled; growth rescue, % at 18.8 µM; 1% of 320,000 active;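 active means every valid replicate shows activation above 250% relative to neutral control wells; inactive means the rest, any valid replicate at or below 250%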
Yeast cmpd fluor – counter-screen for efflux pump inhibitors: compound fluorescence. shares compounds with Efflux pump inh. S. cerevisiae AD/pABC3, flow cytometry. fluorescence ratio to DMSO, % at 10 µM. 4% of 1,700 active. AID 588517;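 active means fluorescence ratio to DMSO above its plate's cutoff, the plate mean ratio plus 5 SD, cut at about 210% in these data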;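 further: unstained yeast with no Nile Red so the signal is compound autofluorescence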
CaMdr1 efflux inh – Candida Mdr1 efflux pump inhibition; shares compounds with Efflux pump inh; AID 588518; S. cerevisiae AD/CaMDR1, Nile Red efflux, flow cytometry; inhibition, % at 10 µM; 1% of 1,700 active; in the data active means inhibition above about 26%;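 further: higher means more Nile Red retained so more efflux inhibition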
CaCdr2 efflux inh – Candida Cdr2 efflux pump inhibition; shares compounds with Efflux pump inh; 4% of 1,700 active; S. cerevisiae AD/CaCDR2, Nile Red retention, flow cytometry; Nile Red retention ratio vs DMSO, % at 10 µM; in the data active means Nile Red retention ratio vs DMSO above about 190%;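 further: higher ratio means more blocking of Cdr2 efflux of the dye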
CaCdr1 efflux inh – Candida Cdr1 efflux pump inhibition | inhibition, % at 10 µM | 1% of 1,700 active | S. cerevisiae AD/CaCDR1, Nile Red efflux, flow cytometry | AID 588522 | shares compounds with Efflux pump inh;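 active means inhibition above the screen-wide mean plus twice its standard deviation, cut at about 32% in these data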
A number is an active result; – = inactive; · = no result given.

SMILES	Efflux pump inh	UCH37 DUB inh	RTF Ca sens inh	ARNT-TACC3 inh	cardiac RTF act	Mot1-301 SUMO	Yeast cmpd fluor	CaMdr1 efflux inh	CaCdr2 efflux inh	CaCdr1 efflux inh
Cc1nnc(C)n1N=Cc1cccn1C	·	–	·	·	·	·	·	·	·	·
O=C(CN(c1ccc(Cl)c(C(F)(F)F)c1)S(=O)(=O)c1ccccc1)N1CCOCC1	0.7	–	–	–	–	–	–	–	–	–
COc1ccc(C(C(=O)NC(C)(C)C)N(CCO)C(=O)CCC(=O)Nc2cc(C)on2)cc1 (centres undefined)	–	–	–	–	–	–	–	–	–	–
COc1cc(C=N/N=C2/NC(=O)C(Cc3ccc(F)cc3)S2)ccc1O (centres undefined)	·	–	·	·	·	·	·	·	·	·
O=C(NN=Cc1ccco1)c1ccc2nc[nH]c2c1	·	–	·	·	·	·	·	·	·	·
CC(CC(=O)NC1CCCC1)=NNC(=O)C1CCCCC1	·	–	·	·	·	·	·	·	·	·
C=CCn1c(SCc2cc(=O)n3ccsc3n2)nc2ccccc2c1=O	0.5	–	–	–	–	–	–	–	–	–
O=C1N/C(=N\N=Cc2cccnc2)SC1Cc1ccc(SC(F)F)cc1 (centres undefined)	·	–	·	·	·	·	·	·	·	·
O=C(NN=Cc1ccc[nH]1)c1cc(-c2cccs2)nc2ccccc12	·	–	·	·	·	·	·	·	·	·
CCOC(=O)C1(Cc2ccc(OC)cc2)CCN(C(=O)c2cc3ccccc3[nH]2)CC1	0.5	–	–	–	–	–	–	–	–	–
C[C@H](NC(=O)c1ccc(C(C)(C)C)cc1)C(=O)N1CCN(C/C=C/c2ccccc2)CC1	0.9	–	–	–	–	–	–	–	–	–
C[n+]1ccccc1/C=C/c1ccc([N+](=O)[O-])cc1	1.4	–	–	–	–	–	–	–	–	–
CC(=NNC(=O)C(NC(=O)c1ccccc1)C(C)C)c1ccccc1 (centres undefined)	·	–	·	·	·	·	·	·	·	·
O=C(Nc1ccccc1)N1CCCC(c2nc(-c3ccc(F)cc3)no2)C1 (centres undefined)	–	–	–	–	–	–	·	·	·	·
Cc1[nH]c2ccccc2c1C=NNC(=O)CNc1ccc2c(c1)OCO2	·	–	·	·	·	·	·	·	·	·
Cc1ccc(C)c(Cn2nnc3c(=O)[nH]c(C4CCN(S(=O)(=O)c5ccc(S(=O)(=O)NC6CC6)cc5)CC4)nc32)c1	3.1	–	–	–	–	–	–	–	–	–
COc1ccc(N=C2SC(C(N)=O)CC(=O)N2CCc2ccc(OC)c(OC)c2)cc1 (centres undefined)	–	–	–	–	–	–	·	·	·	·
CCOC(=O)C1CCN(C(=O)CCC2CCCC2)CC1	–	–	–	–	–	–	·	·	·	·
COc1ccc(-c2cc(C(=O)NCCN3CCOCC3)c3ccccc3n2)c(OC)c1	–	–	–	–	–	–	–	–	–	–
COc1ccccc1C=NNC(=O)c1ccccc1NS(=O)(=O)c1ccc(C)cc1	·	–	·	·	·	·	·	·	·	·
Cc1cc(C)c(N(C(=O)CN2C(=O)c3ccccc3S2(=O)=O)C(C(=O)NCC2CCCO2)c2ccc(F)cc2)c(C)c1 (centres undefined)	22.3	–	–	–	–	–	–	–	–	–
O=C1C2C3C=CC(C4CC34)C2C(=O)N1Cc1ccccc1 (centres undefined)	0.9	–	–	–	–	–	–	–	–	–
CCCc1[nH]n(-c2ccc([N+](=O)[O-])cc2)c(=O)c1C=NCCc1ccc(OC)c(OC)c1	0.8	–	–	–	–	–	–	–	–	–
CSc1ccc(CN(C)CC(=O)Nc2cccc(Br)c2)cc1	9.7	–	–	–	–	–	–	–	–	–
CCC(=O)c1c[nH]c(C(=O)NCc2cccnc2)c1	–	–	–	–	–	–	·	·	·	·
SMILES	Efflux pump inh	UCH37 DUB inh	RTF Ca sens inh	ARNT-TACC3 inh	cardiac RTF act	Mot1-301 SUMO	Yeast cmpd fluor	CaMdr1 efflux inh	CaCdr2 efflux inh	CaCdr1 efflux inh
O=C(COc1ccc(Cl)cc1Cl)NN1C(=O)/C(=C\c2ccc(Cl)cc2)SC1=S	–	–	–	–	–	–	–	–	–	–
COc1ccc(-c2nc3ccccc3c(=O)n2CCOc2ccc(C)cc2C)cc1	0.7	–	–	–	–	–	–	–	–	–
COc1ccccc1N1CCN(N=C/C(Br)=C/c2ccccc2)CC1	·	–	·	·	·	·	·	·	·	·
COc1cccc(NC(=O)C/C(C)=N/NC(=O)c2ccccc2Cl)c1	0.8	·	–	–	–	–	–	–	–	–
CC(CC(=O)Nc1cccc(Cl)c1Cl)=NNC(=O)c1ccccc1C	·	–	·	·	·	·	·	·	·	·
Cc1ccc(-n2c(=O)[nH]c3c(C(N)=O)nc(-c4ccc(C)o4)nc32)cc1	–	–	–	–	–	–	–	–	–	–
CCCc1nnc(-c2cc(OC)c(OC)c(OC)c2)o1	1.9	–	–	–	–	–	–	–	–	–
CCN(CC)c1ccc(/C=C2\C(=O)c3ccc(C(=O)O)cc3C2=O)cc1	5.8	–	–	–	73.8	–	208.5	–	667.9	–
CCOC(=O)c1ccccc1OCc1cc(C=Nn2cnnc2)ccc1OC	·	–	·	·	·	·	·	·	·	·
O=C(NN=Cc1cc2c(cc1Cl)OCO2)c1ccccn1	·	–	·	·	·	·	·	·	·	·
O=c1c2c3c(sc2ncn1N=Cc1ccco1)CCCC3	·	–	·	·	·	·	·	·	·	·
O=C(COc1ccc(Br)cc1)Nc1nnc(C2CC2)s1	–	–	–	–	–	–	–	–	–	–
O=[N+]([O-])c1ccc(N/N=C/c2ccccc2O)cc1	–	·	–	–	–	–	·	·	·	·
N#C/C(=C\c1ccccc1C(=O)O)c1nc2ccccc2[nH]1	–	–	–	–	–	–	·	·	·	·
Cc1ccc(-c2csc(=S)n2CC(=O)OCC(=O)NC(C)C(C)C)cc1 (centres undefined)	0.7	–	–	–	–	–	–	–	–	–
C=CCNC(=O)C(=O)N/N=C/c1ccco1	22.7	·	–	–	–	–	–	–	–	–
O=C(CNC(=O)c1cccc(F)c1)NN=Cc1cccc([N+](=O)[O-])c1	·	–	·	·	·	·	·	·	·	·

Assay outcomes from PubChem.
